Source: the EternaBench riboswitch data

Test system: MS2 coat protein
Assay: apparent Kd, MS2 coat protein; higher = weaker binding; RNA-MaP array; FMN 200 µM where present
Outline: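 The apparent Kd comes from binding curves fitted cluster by cluster, filtered, and summarised as a median. Those curves followed SNAP-549-labelled MS2 coat protein from 0.7 or 1.5 nM, doubling to 3 µM, on Illumina sequencing-chip clusters where stalled E. coli RNA polymerase had transcribed the designs, without and then with constant ligand. The buffer was 100 mM Tris-HCl pH 7.5, 80 mM KCl, 4 mM MgCl2, BSA, DTT, yeast tRNA and Tween-20, and green signal was normalised to red-channel RNA signal and control-cluster median Fmax.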

[1] = designed as: OFF switch for flavin mononucleotide, no ligand
[2] = ligand present: flavin mononucleotide, designed as: OFF switch for flavin mononucleotide
[3] = designed as: ON switch for flavin mononucleotide, no ligand
[4] = ligand present: flavin mononucleotide, designed as: ON switch for flavin mononucleotide

Sequence	apparent Kd [1]	apparent Kd [2]	apparent Kd [3]	apparent Kd [4]
AUUUUGUCAGGAUAUGAGUAGUAGGACGAAAGUGUUAUUAUUUAGAAGGGACAUGAGGAUCACCCAUGUUUUCC	12.7 nM	16.7 nM	–	–
AUUUUGUCAGGAUAUGAUUAGUAGGAUGAGAGUGCUACUACUUAGAAGGGACAUGAGGAUCACCCAUGUAUUCC	16.8 nM	20 nM	–	–
AUUUUGUGAGGAUAUGUGGCUUCGAUCGUAAAAUCGAGGCUACAGAAGGCACAUGAGGAUCACCCAUGUUCCUA	19 nM	205 nM	–	–
CAAAACAUCUCCGUGUUUGUCGAACAUGAGGAUCACCCAUGUAGAAGGCGCUUCGCGUCGCGGAGCGAGGAUAUACGCUGGAUG	11.4 nM	86.3 nM	–	–
CAAAGACAAGCAGGAUAUCACAUGAGGAUCACCCAUGUCGGGAUCACCUGAGAGUGUUUAUUAAGUGAGAAGGGCUAGAUCACC	17.6 nM	31.2 nM	–	–
CAAGGCGGUGAAGGAUAUACACGGGCGUUGCCAAACAUGAGGAUCACCCAUGUAGAAGGUCACCCUGAGAAGGCUUUAUGCCAU	382 nM	45.2 nM	–	–
CAAUUUAUAACAGGAUAUAUAAUACAAUGAUUAAUAGAAGGGUUUAAUACAUGAGGAUCACCCAUGUCAUGUGUCAUAAUUACC	40.1 nM	32 nM	–	–
CACAACCAGGGAGGAUAUACAUGAGGAUCACCCAUGUUCGGCUCCCAUGCAGGAUGCCGUCCCGUGUAGAAGGCCCAGCGAUAG	9.91 nM	32.2 nM	–	–
CACAAGAAAGUCGAACCGCUAUCUAGAAGGACAACAUGACAACAUGAGGAUCACCCAUGUCAUAUGUAGGAUAUGGAUGGUGGG	8.94 nM	9.14 nM	–	–
CACAAGAAAGUCGAAGGUUGAAGUAGAAGGUCUACAACAUGACAUGAGGAUCACCCAUGUGCUAAGAAGGAUAUGCUUUAAUCG	8.71 nM	7.12 nM	–	–
CACAGGGAUUCAGGAUAUAUUAGCCGAGGCCGCGUAGAAGGGAAAUCCUGACAUGAGGAUCACCCAUGUUAACCCACUUUUCAU	–	–	28.1 nM	28.4 nM
CACAUGAGGAUCACCCAUGUACUUAAUAUAAAUGUCAGAACCAGAAGGACCAGUUGAUUUGACCGGUAGGAUAUGGGCGGACCG	–	–	18.1 nM	6.89 nM
CACAUUUUAACAGGAUAUGUAAGGUAGCUUAUUAUUGCAUAUACAAUUAUUACAGAAGGGUUAUACAUGAGGAUCACCCAUGUG	–	–	22.8 nM	17.1 nM
CACCCACAUGAGGAUCACCCAUGUGAGGAUAUGAUACUAUGUACUUCGGUACAUAGUAUCAGAAGGCACAGGUG	32 nM	106 nM	–	–
CACCGUUAAGGAGGAUAUCGUACAUGAGGAUCACCCAUGUAAUAAAUGAGAAUUUCGGAUGUAUGCGAGAAGGCCUAAAUCGGC	49.5 nM	42 nM	–	–
CACCGUUAGCGAGGAUAUCGUACAUGAGGAUCACCCAUGUAAUAAAUGAGAAUUUCGGAUGUAUGCGAGAAGGCGCGAAUCGGC	52.9 nM	40.6 nM	–	–
CACGAGCUAGGAUAUACAUGAGGAUCACCCAUGUAAGUCAUGCGGUCACAUCUGACAGGUAGAAGGAGCGCGUC	39.3 nM	126 nM	–	–
CACGCCUAGGAGAAGGGCCCACUAUAGGGUAAAUGCUGUUCUCACAUGAGGAUCACCCAUGUGCGGCAGGAUAUCCACGCGUAA	7.28 nM	34.6 nM	–	–
CACUCGUGUCUAGGAUAUGAGUGACAAGCGCGAGAUUUUCUCGGCGCUAGCUCAGAAGGAGACAUGAGGAUCACCCAUGUAAGG	162 nM	12 nM	–	–
CAGAAGUCAGGAUAUGCAUGGCGGGACUUGCGUCGUGGCGUGCAGAAGGGACAUGAGGAUCACCCAUGUAAAGG	174 nM	300 nM	–	–
CAGAGACAAGCAGGAUAUCGACACAUGAGGAUCACCCAUGUUCGUAGGAACCUGGGUCAAGUCUGCGAGAAGGGCUCGUCAGUA	151 nM	159 nM	–	–
CAGAUCGAUGUGAGGAUAUCUGUGUUACCCUGUAAGGAGAAGGCACAUGAGGAUCACCCAUGUGAUUCGGUCCU	40.4 nM	36.3 nM	–	–
CAGCAAAAGUAGAAGGCAGUACUGAUUCAGUACUGAGGAUAUACAUGAGGAUCACCCAUGUAUUCCAGCUGAAUAAUAAAAUAU	5.43 nM	5.63 nM	–	–
CAGCGAAAGCUGAAUCUGUAGAGAGAGGAUAUACAUCAUAAGAUGCAUACAUGAGGAUCACCCAUGUAGAAGGCUCUCUACAGU	5.49 nM	6.83 nM	–	–
CAGCGAAAGUAGAAGGCAGUACUGAUACAGUACUGAGGAUAUACAUGAGGAUCACCCAUGUUCUUCAGCUGGAAAUAAAUAAAA	8.02 nM	124 nM	–	–
CAGCGAAAGUAGAAGGUAUUAAUUAAAUUUAAAUAAGGAUAUACAUGAGGAUCACCCAUGUCCUUCAGCUGGAUAUAUAUUAAU	39.1 nM	29.1 nM	–	–
CAGCGCUGUCGAGAGGAUAUGCGGUGAUGGACAUGAGGAUCACCCAUGUAAGCGAUAGCAUUACGGCAGAAGGCUCUGCAGCUGC	–	–	25.1 nM	17.4 nM
CAGCUGAAUGUGAGGAUAUCUAGAGCUGCGGCUCUAGAGAAGGCACAUGAGGAUCACCCAUGUCUCAACAGCUG	40.7 nM	294 nM	–	–

Sequence	apparent Kd [1]	apparent Kd [2]	apparent Kd [3]	apparent Kd [4]
CAGCUGAAUGUGAGGAUAUCUAGAGCUUCGGCUCUAGAGAAGGCACAUGAGGAUCACCCAUGUCUCAACAGCUG	39.2 nM	296 nM	–	–
CAGGAUAGAGGAUAUACAUAGAUACAGAUUCAUGUGAUCCUACAUGAGGAUCACCCAUGUAGAAGGCUAACCUG	288 nM	82.2 nM	–	–
CAGGUAGACUGAGGAUAUACAAAAGACCUAGUCUAUCUAGGUCACAUCACAUGAGGAUCACCCAUGUAGAAGGCAGUCUGCCUG	16.2 nM	27.1 nM	–	–
CAGGUAGACUGAGGAUAUACAAUAAACAGCUAGUCUAUCUAGCUGCCUACAUGAGGAUCACCCAUGUAGAAGGCAGUCUGCCUG	16.2 nM	16.6 nM	–	–
CAGGUAGACUGAGGAUAUACAAUAAAGACCUAGUCUAUCUAGGUCUUCACAUGAGGAUCACCCAUGUAGAAGGCAGUCUGCCUG	19.1 nM	38.5 nM	–	–
CAGGUAGACUGAGGAUAUACACUAAACAGCUAGUCUAUCUAGCUGACCACAUGAGGAUCACCCAUGUAGAAGGCAGUCUGCCUG	18.1 nM	39.2 nM	–	–
CAGGUAGACUGAGGAUAUACACUAAACAGCUAGUCUAUCUAGCUGAUCACAUGAGGAUCACCCAUGUAGAAGGCAGUCUGCCUG	19.6 nM	56.5 nM	–	–
CAGUACUGAGGAUAUACAUGAGGAUCACCCAUGUGUCCCUGCUAGGAAACUAGCAAUAGUAGAAGGCAGUACUG	17.7 nM	199 nM	–	–
CAGUACUGAGGAUAUACAUGAGGAUCACCCAUGUGUCUAAGGUAGGAUACUACCAUUAGUAGAAGGCAGUACUG	12.4 nM	18.1 nM	–	–
CAGUACUGAGGAUAUACAUGAGGAUCACCCAUGUGUUCCAGCUAGGAAACUUGCAAAAGUAGAAGGCAGUACUG	12.1 nM	30.6 nM	–	–
CAGUGUAGUUAGGAUAUCGGGUCGGUUGGGCGCUGAGAAGGAACUACAUGAGGAUCACCCAUGUGGGCUCUUCU	19.5 nM	37.1 nM	–	–
CAGUUCUGAGGAUAUCCACCCUCCUACAUGAGGAUCACCCAUGUUUCCCUCUGGGUUUUCGGAGAAGGCAGUUAUC	44.7 nM	79.6 nM	–	–
CAUACACAUGAGGAUCACCCAUGUGAGGAUAUGCGUACGUAAUCCGUAGGAGACGUGCGCAGAAGGCGCGAGGU	56.6 nM	44 nM	–	–
CAUACACAUGAGGAUCACCCAUGUGAGGAUAUGCGUACGUUGUCCGUAGGCGACGUGCGCAGAAGGCGCGUGUU	56.9 nM	48.3 nM	–	–
CAUAUCGUACGAGGAUAUAUGAGUCCUACAUGAGGAUCACCCAUGUAGGUGAUCUAACGAGAUUAGUAGAAGGCGUACGAUAUG	–	–	14.1 nM	7.85 nM
CAUGACAAAGGAUAUACAUGAGGAUCACCCAUGUGGUCAUGGAAGUACGUGUUCUCACGUAGAAGGUUGCAGGG	12.8 nM	24.9 nM	–	–
CAUGUCCUCACAGGAUAUGCAAUGUAUUUCAUUGCAGAAGGGUGAAUACAUGAGGAUCACCCAUGUGGACAUGAUAUAUUUAAU	–	–	725 nM	77.8 nM
CAUGUCCUCACAGGAUAUGCUGGACUUUGUCCAGCAGAAGGGUGAACAUGAGGAUCACCCAUGUUGUGGACAUGUAUAUUUAAG	–	–	228 nM	575 nM
CAUGUCCUCACAGGAUAUGCUGGACUUUGUCCAGCAGAAGGGUGUUAACAUGAGGAUCACCCAUGUGGACAUGAUAUAUUUAAU	–	–	933 nM	69.8 nM
CAUGUGUUAGGAUAUGCACCGAUCUCCGAAAGGAGAUCGGUGCAGAAGGAACAUGAGGAUCACCCAUGUUGAUG	39.9 nM	140 nM	–	–
CAUUAAUUCAUUAUAGUAAUUAUACAGGAUAUGUAACAUGAGGAUCACCCAUGUAUUCUUGGUUAACAGAAGGGUAUUACUUGU	17.5 nM	27.6 nM	–	–
CAUUAAUUCAUUAUAGUAAUUAUACAGGAUAUGUUACAUGAGGAUCACCCAUGUAUUCAUGGUAAACAGAAGGGUAAUACAAGA	13.8 nM	16.3 nM	–	–
CAUUAAUUCAUUAUAUUAAUUUUACAGGAUAUGUAACAUGAGGAUCACCCAUGUAUUCUAGGUUAACAGAAGGGUAUUACUUGU	28.6 nM	22.9 nM	–	–
CAUUAUUAUCGAGGAUAUCCUAUUGAAAUUCUGGGAGAAGGCGGACUCAACAUGAGGAUCACCCAUGUGGGACGGAUGCUAGGG	22.9 nM	20 nM	–	–
CAUUCAUGUCUAGGAUAUGAGUGACAAGCGCGAAGUUUUUUCGCCGCUAGCUCAGAAGGAGACAUGAGGAUCACCCAUGUAAGG	24.1 nM	9.96 nM	–	–
CAUUUGUGAGGAUAUCAGGUGUGCUAGCGUACUGGUACAUCUGAGAAGGCACAUGAGGAUCACCCAUGUUCCUU	12.8 nM	30 nM	–	–
CCAAGAAUAGGAUAUACACGAUGUCAGCUUCUAUACAUCGCACAUGAGGAUCACCCAUGUAGAAGGGUUCUCUC	735 nM	823 nM	–	–
